From ChEMBL document CHEMBL2086239, “Synthesis and biological evaluation of combretastatin-amidobenzothiazole conjugates as potential anticancer agents” (Eur J Med Chem, 2012)
The source made the active and inactive calls. The rule behind the calls is not given here.

Legend:
Type in all cases: functional
HT-29 = experiment: Growth inhibition of human HT-29 cells after 48 hrs by SRB assay; settings: HT-29, 48 h
In short: (§1)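 NCI 60-cell-line screen: after preliminary screening, tested at five dose concentrations on 59 human tumour lines covering leukemia, lung, colon, CNS, melanoma, ovarian, renal, prostate and breast.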

SW-620 = experiment: Growth inhibition of human SW620 cells after 48 hrs by SRB assay; settings: SW-620, 48 h
In short: (§2)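 NCI 60-cell-line panel, five-dose testing after preliminary screen; sulforhodamine B protein assay in DMEM with 10% FBS, 37 °C, 5% CO2, 100% humidity. Cells seeded and incubated 24 h before compound addition, then exposed 48 h. Absorbance read at 560 nm; growth percentage relative to control wells; GI50 taken as concentration giving 50% growth inhibition.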

PC-3 = experiment: Growth inhibition of human PC3 cells after 48 hrs by SRB assay; settings: PC-3, 48 h; in short: as §1
TK-10 = experiment: Growth inhibition of human TK10 cells after 48 hrs by SRB assay; settings: TK-10, 48 h; in short: as §2
NCI-H23 = experiment: Growth inhibition of human NCI-H23 cells after 48 hrs by SRB assay; settings: NCI-H23, 48 h; in short: as §1
Hs-578T = experiment: Growth inhibition of human Hs578T cells after 48 hrs by SRB assay; in short: as §1
NCI-H322M = experiment: Growth inhibition of human NCI-H322M cells after 48 hrs by SRB assay; in short: as §1
MCF7 [1] = experiment: Cytotoxicity against human MCF7 cells after 48 hrs assessed as inhibition of cell growth at 10 uM after 48 hrs by SRB assay relative to control; settings: MCF7, 48 h, read-out: GI
In short: (§3)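 SRB protein assay in DMEM with 10% FBS at 37 °C, 5% CO2, 100% relative humidity. Cells seeded in 96-well plates, incubated 24 h, then exposed to drug at 10 µM for 48 h and processed per standard protocol. Absorbance read at 560 nm; growth percentage calculated for test wells relative to control wells.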

HCT-15 = experiment: Growth inhibition of human HCT15 cells after 48 hrs by SRB assay; settings: HCT-15, 48 h; in short: as §1
OVCAR-3 = experiment: Growth inhibition of human OVCAR3 cells after 48 hrs by SRB assay; settings: OVCAR-3, 48 h; in short: as §1
HCC 2998 = experiment: Growth inhibition of human HCC2998 cells after 48 hrs by SRB assay; settings: HCC 2998, 48 h; in short: as §1
A549 [2] = experiment: Cytotoxicity against human A549 cells assessed as inhibition of cell growth at 10 uM after 48 hrs by SRB assay relative to control; settings: A549, 48 h, read-out: GI; in short: as §3
U-251 = experiment: Growth inhibition of human U251cells after 48 hrs by SRB assay; settings: U-251, 48 h; in short: as §2
OVCAR-5 = experiment: Growth inhibition of human OVCAR5 cells after 48 hrs by SRB assay; settings: OVCAR-5, 48 h; in short: as §1
MCF7 [3] = experiment: Cell cycle arrest in human MCF7 cells assessed as accumulation at S phase at 4 uM after 24 hrs by FACS analysis (reference value: 6.79%)
IGROV-1 = experiment: Growth inhibition of human IGROV1 cells after 48 hrs by SRB assay; settings: IGROV-1, 48 h; in short: as §1
SNB-19 = experiment: Growth inhibition of human SNB19 cells after 48 hrs by SRB assay; settings: SNB-19, 48 h; in short: as §2
MCF7 [4] = experiment: Cell cycle arrest in human MCF7 cells assessed as accumulation at G1 phase at 4 uM after 24 hrs by FACS analysis (reference value: 58.33%)
HEp-2 = experiment: Cytotoxicity against human Hep2 cells after 48 hrs assessed as inhibition of cell growth at 10 uM after 48 hrs by SRB assay relative to control; settings: for inhibition of growth at 10 µM: HEp-2, 48 h, read-out: GI; in short: as §3
HOP-92 = experiment: Growth inhibition of human HOP92 cells after 48 hrs by SRB assay; settings: HOP-92, 48 h; in short: as §1
SF-295 = experiment: Growth inhibition of human SF295 cells after 48 hrs by SRB assay; settings: SF-295, 48 h; in short: as §2
CCRF-CEM = experiment: Growth inhibition of human CCRF-CEM cells after 48 hrs by SRB assay; in short: as §1
NCI-H226 = experiment: Growth inhibition of human NCI-H226 cells after 48 hrs by SRB assay; settings: NCI-H226, 48 h; in short: as §1
SK-MEL-28 = experiment: Growth inhibition of human SK-MEL-28 cells after 48 hrs by SRB assay; settings: SK-MEL-28, 48 h; in short: as §2
SK-MEL-2 = experiment: Growth inhibition of human SK-MEL-2 cells after 48 hrs by SRB assay; settings: SK-MEL-2, 48 h; in short: as §2
MCF7 [5] = experiment: Cell cycle arrest in human MCF7 cells assessed as accumulation at G2/M phase at 4 uM after 24 hrs by FACS analysis (reference value: 34.88%)
MOLT-4 = experiment: Growth inhibition of human MOLT4 cells after 48 hrs by SRB assay; settings: MOLT-4, 48 h; in short: as §1
CAKI-1 = experiment: Growth inhibition of human Caki1 cells after 48 hrs by SRB assay; settings: CAKI-1, 48 h; in short: as §1
COLO 205 [6] = experiment: Cytotoxicity against human COLO205 cells after 48 hrs assessed as inhibition of cell growth at 10 uM after 48 hrs by SRB assay relative to control; settings: COLO 205, 48 h, read-out: GI; in short: as §3
LOX IMVI = experiment: Growth inhibition of human LOXIMVI cells after 48 hrs by SRB assay; in short: as §1
786-0 = experiment: Growth inhibition of human 786-0 cells after 48 hrs by SRB assay; settings: 786-0, 48 h; in short: as §1
A498 = experiment: Growth inhibition of human A498 cells after 48 hrs by SRB assay; settings: A498, 48 h; in short: as §1
OVCAR-4 = experiment: Growth inhibition of human OVCAR4 cells after 48 hrs by SRB assay; settings: OVCAR-4, 48 h; in short: as §1
A549 [7] = experiment: Growth inhibition of human A549 cells after 48 hrs by SRB assay; settings: A549, 48 h; in short: as §1
SK-MEL-5 = experiment: Growth inhibition of human SK-MEL-5 cells after 48 hrs by SRB assay; settings: SK-MEL-5, 48 h; in short: as §2
THP-1 = experiment: Cytotoxicity against human THP1 cells after 48 hrs assessed as inhibition of cell growth at 10 uM after 48 hrs by SRB assay relative to control; settings: for inhibition of growth at 10 µM: THP-1, 48 h, read-out: GI; in short: as §3
NCI-H460 = experiment: Growth inhibition of human NCI-H460 cells after 48 hrs by SRB assay; settings: NCI-H460, 48 h; in short: as §1
COLO 205 [8] = experiment: Growth inhibition of human COLO205 cells after 48 hrs by SRB assay; settings: COLO 205, 48 h; in short: as §1
SR = experiment: Growth inhibition of human SR cells after 48 hrs by SRB assay; in short: as §2
MDA-MB-435 = experiment: Growth inhibition of human MDA-MB-435 cells after 48 hrs by SRB assay; settings: MDA-MB-435, 48 h; in short: as §1
ACHN = experiment: Growth inhibition of human ACHN cells after 48 hrs by SRB assay; in short: as §1
HOP-62 = experiment: Growth inhibition of human HOP62 cells after 48 hrs by SRB assay; settings: HOP-62, 48 h; in short: as §1

COc1ccc(/C=C\c2cc(OC)c(OC)c(OC)c2)cc1O [COMBRETASTATIN A4]
GI50 (HT-29): 100 nM
GI50 (SW-620): 3 nM
GI50 (PC-3): 1 nM
GI50 (TK-10): 100 nM
GI50 (NCI-H23): 3 nM
GI50 (Hs-578T): 1 nM
GI50 (NCI-H322M): 3 nM
inhibition of growth at 10 µM (MCF7 [1]): 71%
GI50 (HCT-15): 3 nM
GI50 (OVCAR-3): 1 nM
GI50 (HCC 2998): 63 nM
inhibition of growth at 10 µM (A549 [2]): 55%
GI50 (U-251): 7 nM
GI50 (OVCAR-5): 100 nM
Activity (MCF7 [3]): 14.27%
GI50 (IGROV-1): 15 nM
GI50 (SNB-19): 3 nM
Activity (MCF7 [4]): 24.5%
inhibition of growth at 10 µM (HEp-2): 64%
GI50 (HOP-92): 2 nM
GI50 (SF-295): 3 nM
GI50 (CCRF-CEM): 2 nM
GI50 (NCI-H226): 3 nM
GI50 (SK-MEL-28): 7 nM
GI50 (SK-MEL-2): 3 nM
Activity (MCF7 [5]): 61.23%
GI50 (MOLT-4): 3 nM
GI50 (CAKI-1): 25 nM
inhibition of growth at 10 µM (COLO 205 [6]): 63%
GI50 (LOX IMVI): 3 nM
GI50 (786-0): 100 nM
GI50 (A498): 6 nM
GI50 (OVCAR-4): 15 nM
GI50 (A549 [7]): 15 nM
GI50 (SK-MEL-5): 3 nM
inhibition of growth at 10 µM (THP-1): 87%
GI50 (NCI-H460): 7 nM
GI50 (COLO 205 [8]): 100 nM
GI50 (SR): 3 nM
GI50 (MDA-MB-435): 1 nM
GI50 (ACHN): 6 nM
GI50 (HOP-62): 2 nM

COc1ccc(/C=C\c2cc(OC)c(OC)c(OC)c2)cc1OCC(=O)Nc1nc2ccc(C(F)(F)F)cc2s1
GI50 (HT-29): 14900 nM
GI50 (SW-620): 4650 nM
GI50 (PC-3): 4320 nM
GI50 (TK-10): 7030 nM
GI50 (NCI-H23): 3900 nM
GI50 (Hs-578T): 4180 nM
GI50 (NCI-H322M): 5380 nM
inhibition of growth at 10 µM (MCF7 [1]): 62%
GI50 (HCT-15): 3240 nM
GI50 (OVCAR-3): 2110 nM
GI50 (HCC 2998): 4230 nM
inhibition of growth at 10 µM (A549 [2]): 30%
GI50 (U-251): 3670 nM
GI50 (OVCAR-5): 5980 nM
Activity (MCF7 [3]): 7.15%
GI50 (IGROV-1): 4480 nM
GI50 (SNB-19): 5030 nM
Activity (MCF7 [4]): 55.82%
inhibition of growth at 10 µM (HEp-2): 76%
GI50 (HOP-92): 2880 nM
GI50 (SF-295): 3360 nM
GI50 (CCRF-CEM): 4270 nM
GI50 (NCI-H226): 3170 nM
GI50 (SK-MEL-28): 3000 nM
GI50 (SK-MEL-2): 3980 nM
Activity (MCF7 [5]): 37.02%
GI50 (MOLT-4): 3750 nM
GI50 (CAKI-1): 3100 nM
inhibition of growth at 10 µM (COLO 205 [6]): 25%
GI50 (LOX IMVI): 4010 nM
GI50 (786-0): 6960 nM
GI50 (A498): 2810 nM
GI50 (OVCAR-4): 4660 nM
GI50 (A549 [7]): 4460 nM
GI50 (SK-MEL-5): 2840 nM
inhibition of growth at 10 µM (THP-1): 29%
GI50 (NCI-H460): 3550 nM
GI50 (COLO 205 [8]): 17100 nM
GI50 (SR): 3350 nM
GI50 (MDA-MB-435): 1840 nM
GI50 (ACHN): 4820 nM
GI50 (HOP-62): 5220 nM

COc1ccc(/C=C\c2cc(OC)c(OC)c(OC)c2)cc1OCC(=O)Nc1nc2ccccc2s1
GI50 (HT-29): 3160 nM
GI50 (PC-3): 180 nM
GI50 (NCI-H23): 110 nM
inhibition of growth at 10 µM (MCF7 [1]): 72%
GI50 (HCT-15): 48 nM
GI50 (OVCAR-3): 43 nM
GI50 (HCC 2998): 370 nM
inhibition of growth at 10 µM (A549 [2]): 44%
GI50 (U-251): 48 nM
Activity (MCF7 [3]): 27.48%
GI50 (IGROV-1): 210 nM
Activity (MCF7 [4]): 25.94%
growth inhibition (GI) (HEp-2): inactive
GI50 (HOP-92): 39 nM
GI50 (SF-295): 220 nM
GI50 (CCRF-CEM): 78 nM
GI50 (NCI-H226): 270 nM
GI50 (SK-MEL-2): 180 nM
Activity (MCF7 [5]): 46%
GI50 (MOLT-4): 340 nM
GI50 (CAKI-1): 410 nM
inhibition of growth at 10 µM (COLO 205 [6]): 60%
GI50 (LOX IMVI): 67 nM
GI50 (786-0): 100 nM
GI50 (A498): 360 nM
GI50 (OVCAR-4): 370 nM
GI50 (A549 [7]): 340 nM
GI50 (SK-MEL-5): 36 nM
growth inhibition (GI) (THP-1): inactive
GI50 (NCI-H460): 52 nM
GI50 (COLO 205 [8]): 2830 nM
GI50 (SR): 37 nM
GI50 (MDA-MB-435): 19 nM
GI50 (ACHN): 93 nM
